Runt-SMMHC FRET = blocks binding of human RUNX1 Runt domain to CBFb-SMMHC; Cerulean-Runt/Venus-CBFb-SMMHC FRET ratio 530/480, 1 h; Q01196+Q13951; inhibition, % at 20 µM; 220,000 tested, 0.74% active;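 active = mean inhibition across duplicate retests at 20 µM reaching about 50%, limit read from the data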;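 also: inhibitors lower the FRET ratio by blocking Runt binding to CBFb-SMMHC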
Target sequence (Q01196 whole entry, looked up, the tested form may be a part): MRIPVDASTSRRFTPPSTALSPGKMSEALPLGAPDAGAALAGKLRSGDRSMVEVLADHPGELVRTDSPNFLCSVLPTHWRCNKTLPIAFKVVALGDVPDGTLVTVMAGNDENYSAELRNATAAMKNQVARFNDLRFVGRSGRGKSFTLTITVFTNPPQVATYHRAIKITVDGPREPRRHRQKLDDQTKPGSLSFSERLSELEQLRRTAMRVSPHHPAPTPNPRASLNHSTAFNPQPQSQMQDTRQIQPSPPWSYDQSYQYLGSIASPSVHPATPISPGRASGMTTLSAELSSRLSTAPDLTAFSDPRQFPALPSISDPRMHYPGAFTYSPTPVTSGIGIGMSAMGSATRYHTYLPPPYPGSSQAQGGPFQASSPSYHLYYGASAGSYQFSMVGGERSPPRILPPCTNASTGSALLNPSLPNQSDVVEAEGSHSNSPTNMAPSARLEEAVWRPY
Target sequence (Q13951 whole entry, looked up, the tested form may be a part): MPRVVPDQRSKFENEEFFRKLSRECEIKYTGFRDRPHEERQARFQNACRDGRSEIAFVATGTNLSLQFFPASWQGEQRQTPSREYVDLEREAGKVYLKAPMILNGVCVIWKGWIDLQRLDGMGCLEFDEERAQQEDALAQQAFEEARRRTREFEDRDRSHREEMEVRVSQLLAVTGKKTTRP
RanGTP-Imp inh = inhibitors of RanGTP-importin-beta interaction, primary screen, biochemical, FRET, CFP-Ran, YFP-importin-beta, homogeneous | cell-free CFP-Ran/YFP-importin-beta FRET ratio | inhibition, % (no concentration beside the values) | 300,000 tested, 1.1% active;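 active = more than half of the replicate wells show a fall in the fluorescence ratio signal beyond about 16%, limit read from the data, passing the limit was not always enough; inconclusive = exactly half of the replicate wells pass the set limit; inactive = fewer than half of replicates pass the limit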
FAS-TE inh = inhibitors of human fatty acid synthase thioesterase domain; P49327; recombinant FAS-TE, OMFH fluorogenic substrate, fluorescence endpoint; inhibition, % at 15 µM; 360,000 tested, 0.67% active; AID 602261;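 active = compounds whose normalised, plate-corrected inhibition of enzyme fluorescence in the single-dose primary screen is 50% or more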
Calpain2 inh = inhibitors of pig calpain II; purified calpain II, fluorogenic peptide substrate, 30 min; 220,000 tested, 0.37% active; inhibition, % at 16 µM;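 active = inhibition above about 50%, limit read from the data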
Runt-CBFb FRET = inhibitors of human RUNX1 Runt domain binding to CBFb; Q01196+Q13951; Cerulean-Runt/Venus-CBFb FRET ratio 530/480, 1 h; inhibition, % at 20 µM; 220,000 tested, 0.46% active;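 active = inhibition over about 50% at 20 µM in the single-dose screen, limit read from the data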
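Measured by: fluorescence energy transfer, 422 nm excitation, 530/480 nm emission; Assay system: Cerulean-Runt domain; Medium: Tris pH 7.5 buffer with BSA; Measure: loss of energy transfer signal; Controls: 5 µM unlabeled CBFb as full-inhibition high control; Incubation: protein complex preformed 1 h, compound exposure 1 h, room temperature, dark.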
Of the large screens only hits and unclear results are named; the others gave an inactive call. A selection: hits, their analogues and other compounds. The true share with any hit is near 2.1%.

CC(C)Cn1c(N)c(C(=O)COC(=O)c2cc(-c3ccco3)nc3ccccc23)c(=O)n(C)c1=O	none
Cc1ccc(S(=O)(=O)c2cc3c(=O)n4ccccc4nc3n(CCCN3CCOCC3)c2=N)cc1C	RanGTP-Imp inh 135 (no result: Runt-SMMHC FRET, Calpain2 inh, Runt-CBFb FRET)
CCc1ccccc1NC(=O)/C(C#N)=C\c1ccc(Sc2ccccc2)o1	RanGTP-Imp inh 16
CN(C)S(=O)(=O)c1cccc(NC(=S)N/N=C/c2cc(Br)ccc2O)c1	Runt-SMMHC FRET 81.2
O=C(NC12CC3CC(CC(C3)C1)C2)c1ccc(=O)oc1	none
CC(=O)c1ccc(NC(=S)NCCc2ccc(S(N)(=O)=O)cc2)cc1	none
CCOC(=O)N1CCC2(CC1)C(C#N)=C(N)Oc1n[nH]c(CSc3ccc(C)cc3)c12	Calpain2 inh 91.0
N#Cc1ccc(Nc2nc(-c3ccc(O)cc3O)cs2)cc1C(F)(F)F	FAS-TE inh 61 (no result: Runt-SMMHC FRET, RanGTP-Imp inh, Calpain2 inh, Runt-CBFb FRET)
Cc1nn(-c2ccccc2)c2c1P(=O)(O)/C(=C1\N(C)c3ccccc3C1(C)C)C=N2	RanGTP-Imp inh 29
O=C(CCC(=O)N1CCN(S(=O)(=O)c2ccc(Cl)cc2)CC1)Nc1cccc(Br)c1	Calpain2 inh 83
c1ccc(-c2ccc(C(c3ccccc3)n3ccnc3)cc2)cc1 (centres undefined)	Calpain2 inh 52.9 (no result: FAS-TE inh)
O=C(c1ccc(Cl)cc1)C1C2C(=O)N(c3ccccc3)C(=O)C2C2CCCN21 (centres undefined)	none
CC1OC23CCCCC2C(C#N)(C(=N)O3)C1(C#N)C#N (centres undefined)	none
C/C(=N\Nc1cc(C)nc(-c2ccccc2O)n1)c1ccccc1O	RanGTP-Imp inh 27.8
O=c1[nH]c2ccccc2nc1-c1cccs1	Runt-SMMHC FRET 168.8, Runt-CBFb FRET 91.4 (no result: Calpain2 inh)
COC(=O)c1n[nH]c2ccccc12	RanGTP-Imp inh 24
Cc1ccc(S(=O)(=O)/C(C#N)=C/c2c(N3CCC(C(N)=O)CC3)nc3ccccn3c2=O)cc1	RanGTP-Imp inh 34.2
Nc1[nH]c(=O)nc(Nc2ccccc2)c1N=O	RanGTP-Imp inh 38 (no result: Runt-SMMHC FRET, Calpain2 inh, Runt-CBFb FRET)
CCOC(=O)c1c(N2C(=O)C=CC2=O)sc(C)c1C	Runt-SMMHC FRET 62
N=c1c(S(=O)(=O)c2ccccc2)cc2c(=O)n3ccccc3nc2n1CCCN1CCOCC1	RanGTP-Imp inh 155 (no result: Runt-SMMHC FRET, Calpain2 inh, Runt-CBFb FRET)
CCc1[nH]nc(C(=O)NC2CCCN(Cc3ccccc3F)C2)c1C (centres undefined)	none (no result: Runt-SMMHC FRET, Calpain2 inh, Runt-CBFb FRET)
CCc1cc2c(CN3CCN(CCO)CC3)cc(=O)oc2cc1O	Runt-SMMHC FRET 62, RanGTP-Imp inh 113, Runt-CBFb FRET 70
Cc1ccccc1CS(=O)(=O)CCC(=O)NCc1ccc(F)cc1Cl	none (no result: Runt-SMMHC FRET, Calpain2 inh, Runt-CBFb FRET)
CCOc1ccccc1NC(=O)c1cc(C(=O)Nc2ccccc2OCC)cc(N2C(=O)CCC2=O)c1	none
N=c1c(S(=O)(=O)c2ccc(Cl)cc2)cc2c(=O)n3ccccc3nc2n1CCN1CCOCC1	Runt-SMMHC FRET 63, Runt-CBFb FRET 90
Cc1ccc(C)n1-c1nccc(-c2ccco2)n1	Runt-SMMHC FRET 85.9
COc1ccccc1C(=O)Nc1ccc(C(=O)c2ccccc2)cc1	Calpain2 inh 67
Cc1nc2c(sc3nc(N4CCOCC4)c4c(c32)CC(C)(C)OC4)c(-c2ccccc2)c1C(=O)O	RanGTP-Imp inh 23.4
Cc1ccc(S(=O)(=O)/C(C#N)=C/c2c(N3CCC(C(N)=O)CC3)nc3c(C)cccn3c2=O)cc1	none
O=C(Cn1nnc(-c2ccc(F)cc2)n1)Nc1cccc(S(=O)(=O)N2CCCC2)c1	none (no result: Runt-SMMHC FRET, RanGTP-Imp inh, Calpain2 inh, Runt-CBFb FRET)
Cc1cn(CC(=O)NCCc2c[nH]c3ccccc23)c(=O)[nH]c1=O	none (no result: Runt-SMMHC FRET, RanGTP-Imp inh, Calpain2 inh, Runt-CBFb FRET)
COc1ccc2c(CN3CCCC3)cc(=O)oc2c1	none (no result: Runt-SMMHC FRET, RanGTP-Imp inh, Calpain2 inh, Runt-CBFb FRET)
N=c1c(S(=O)(=O)c2ccc(Cl)cc2)cc2c(=O)n3ccccc3nc2n1CCc1ccccc1	RanGTP-Imp inh 50 (no result: Runt-SMMHC FRET, Calpain2 inh, Runt-CBFb FRET)
O=C(C1=C(O)C(=O)N(CCCN2CCOCC2)C1c1ccccn1)c1cc2ccccc2o1 (centres undefined)	none
O=C(CN1CCN(Cc2ccccc2)CC1)NC(=O)NC1CCCCC1	none
Cn1c(=O)cc(N2CCOCC2)[nH]c1=O	none
COCCCNC(=S)NCCCNc1nc2cc(C)cc(C)c2cc1C#N	Runt-SMMHC FRET 66
COc1cccc(NC(=O)Nc2c(C)n(C)n(-c3ccccc3)c2=O)c1	RanGTP-Imp inh 114.9
Cc1c(CCCl)c(Cl)n2c(nc3ccccc32)c1C#N	none (no result: Runt-SMMHC FRET, RanGTP-Imp inh, Calpain2 inh, Runt-CBFb FRET)
CCC1=NN(C(=O)Cc2ccc([N+](=O)[O-])cc2)C(O)(c2ccncc2)C1 (centres undefined)	RanGTP-Imp inh 18
COc1cccc(CNc2ccc([N+](=O)[O-])c(NCC(=O)O)n2)c1	Calpain2 inh 88.8
O=C(O)c1cc(NN=Nc2cccc([N+](=O)[O-])c2)cc([N+](=O)[O-])c1	none
